From ChEMBL document CHEMBL1158993, “Inhibition of tumor-promoter-enhanced 3H-choline incorporation into cellular phospholipids by phloroglucinol derivatives from Mallotus japonicus” (1991)
In brackets after ≈: the same amount, converted by molar mass. Activity calls are given as the source filed them. The rule behind the calls is not given here.

Legend:
[1] = Antitumor promotor activity against mouse C3H10T1/2 cells assessed as inhibition of TPA-enhanced [3H]choline chloride incorporation in to phospholipids at 2 ug/ml after 1 hr; assay type: functional; conditions: C3H 10T1/2
[2] = Antitumor promotor activity against mouse C3H10T1/2 cells assessed as inhibition of TPA-enhanced [3H]choline chloride incorporation in to phospholipids at 10 ug/ml after 1 hr; assay type: functional; conditions: C3H 10T1/2
[3] = Antitumor promotor activity against mouse C3H10T1/2 cells assessed as inhibition of TPA-enhanced [3H]choline chloride incorporation in to phospholipids at 50 ug/ml after 1 hr; assay type: functional; conditions: C3H 10T1/2
KB = test: Cytotoxicity against human KB cells; assay type: functional
L5178Y = test: Cytotoxicity against mouse L5178Y cells; assay type: functional, cell-based
B16 = test: Cytotoxicity against mouse B16 cells; assay type: functional, cell-based
PC-13 = test: Cytotoxicity against human PC13 cells; assay type: functional, cell-based
P388 = test: Cytotoxicity against mouse P388 cells; assay type: functional, cell-based
HEp-2 = test: Cytotoxicity against human Hep2 cells; assay type: functional, cell-based
[4] = Antitumor promotor activity against mouse C3H10T1/2 cells assessed as inhibition of TPA-enhanced [3H]choline chloride incorporation in to phospholipids after 1 hr; assay type: functional; conditions: C3H 10T1/2, read-out: ID50 (the source's name)
How it was run: (§1)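 Mouse C3H10T1/2 fibroblasts were exposed to test agent for 1 h. Then [methyl-3H]choline chloride (9.25 kBq/culture) was added together with TPA (50 nM), and incubation continued for 4 h. Radioactivity in the phospholipid fraction was measured, and inhibition of the TPA-enhanced incorporation was expressed as %. Test concentrations were 50, 10, 2 or 1.5 µg/ml. Values are means of duplicate experiments.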

C3H 10T1/2 = test: Antitumor promotor activity against mouse C3H10T1/2 cells assessed as inhibition of TPA-enhanced [3H]choline chloride incorporation in to phospholipids at 1.5 ug/ml after 1 hr; assay type: functional, cell-based; how it was run: as §1

IC50 [4] [µg/mL] | SMILES | inhibition at 2 µg/mL [1] [%] | inhibition at 10 µg/mL [2] [%] | inhibition at 50 µg/mL [3] [%] | Activity (KB) | Activity (L5178Y) | EC50 (KB; read-out: ED50 (the source's name)) [µg/mL] | Activity (B16) | Activity (PC-13) | Activity (P388) | Activity (HEp-2) | Activity (C3H 10T1/2)
– | COc1c(C)c(O)c(C(C)=O)c(O)c1Cc1c(O)c(C(C)=O)c(O)c2c1OC(C)(C)C(O)C2 (stereo unspecified) [ISOMALLOTOCHROMANOL] | 0 | 95.5 | 100 | – | – | – | – | – | – | – | –
– | COc1c(C)c(O)c(C(C)=O)c(O)c1Cc1c(O)c(C(C)=O)c(O)c2c1OC(C)(C)C=C2 [ISOMALLOTOCHROMENE] | 97.9 | 100 | 100 | Active | – | – | – | – | – | – | –
– | COc1c(C)c(O)c(C(C)=O)c(O)c1Cc1c(O)c2c(c(C(C)=O)c1O)OC(C)(C)C(O)C2 (stereo unspecified) [MALLOTOCHROMANOL] | 2.9 | 29.2 | 100 | – | – | – | – | – | – | – | –
– | COc1c(C)c(O)c(C(C)=O)c(O)c1Cc1c(O)c2c(c(C(C)=O)c1O)OC(C)(C)CC2 [MALLOTOCHROMAN] | 9.3 | 68.7 | 74.3 | – | – | – | – | – | – | – | –
– | COc1c(C)c(O)c(C(C)=O)c(O)c1Cc1c(O)c2c(c(C(C)=O)c1O)OC(C)(C)C=C2 [MALLOTOCHROMENE] | – | 66.7 | 100 | Active | – | – | – | – | – | – | –
1 | COc1c(C)c(O)c(C(C)=O)c(O)c1Cc1c(O)c(CC=C(C)C)c(O)c(C(C)=O)c1O [MALLOTOJAPONIN] | 85.8 | 100 | 100 | – | Active | 0.58 (≈ 1.3 µM) | Active | Active | Active | Active | Active
– | C=C(C)C(O)Cc1c(O)c(Cc2c(O)c(C(C)=O)c(O)c(C)c2OC)c(O)c(C(=O)CCC)c1O (stereo unspecified) [MALLOTOLERIN] | 78.8 | 100 | 100 | Active | – | – | – | – | – | – | –
